Measurements from ChEMBL document CHEMBL2146474, “Synthesis and evaluation of the anti-proliferative and NF-κB activities of a library of simplified tylophorine analogs” (Bioorg Med Chem, 2012).
Calls of active or inactive are those of the source. No cut-off for these calls is given here.

Columns and labels:
[1] = Inhibition of TNFalpha-induced NF-kappaB activation in human A549 cells after 30 mins by luciferase reporter gene assay; assay type: cell-based; conditions: A549, 0.5 h
Outline: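 A549/NF-κB-luc reporter cells trypsinized, seeded at 5000 cells/well and left 24 h to attach. Compound in complete growth medium added 30 min before TNF-α (1:667 dilution in 1× PBS). After a further 7 h, Bright-Glo luciferin reagent added and luciferase activity read 2 min later.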

MCF7 [2] = assay: Growth inhibition in human MCF7 cells after 72 hrs by alamar blue assay; assay type: functional; conditions: MCF7, 72 h
Outline: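 MCF-7 cells from exponential-phase culture re-suspended in RPMI1640 with 10% FBS, adjusted to 10⁵ cells/mL and plated in 96-well plates. Compounds from 10 mM DMSO stocks were added in fresh medium across varying concentrations. Cells were grown a further 72 h, then alamarBlue was added as read-out.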

DU-145 = assay: Growth inhibition in human DU145 cells after 72 hrs by alamar blue assay; assay type: functional; conditions: DU-145, 72 h
Outline: (§1)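 Cells harvested from exponential-phase culture and resuspended at 10⁵ cells/mL in growth medium with 10% FBS (RPMI1640, EMEM or DMEM; the DMEM also held penicillin, streptomycin and hygromycin), seeded in 96-well plates. Compounds from 10 mM DMSO stocks added in fresh medium across varying concentrations. Cultures grown a further 72 h, then alamarBlue added as read-out.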

A549 = assay: Growth inhibition in human A549 cells after 72 hrs by alamar blue assay; assay type: functional; conditions: A549, 72 h; outline: as §1
MCF7 [3] = assay: Cytotoxicity against human MCF7 cells assessed as growth inhibition at 5 uM after 72 hrs by alamar blue assay; assay type: functional; conditions: for inhibition of growth at 5 µM: MCF7, 72 h, read-out: GI

SMILES	GI50 (MCF7 [2])	growth inhibition (GI) (MCF7 [3])	also measured
COc1cc2c3c(c4cc(OC)c(OC)cc4c2cc1OC)CN1CCCC1C3 (racemic) [(+/-)-TYLOPHORINE]	42 nM		IC50 [1]: 30 nM; GI50 (DU-145): 71 nM; GI50 (A549): 45 nM
COc1cc2c3c(c4cc(OC)c(OC)cc4c2cc1OC)CN(Cc1cc(C)on1)CC3		Active	
COc1ccccc1CN1CCc2c(c3cc(OC)c(OC)cc3c3cc(OC)c(OC)cc23)C1	600 nM		IC50 [1]: 15000 nM; inhibition of growth at 5 µM (MCF7 [3]): 90%; GI50 (DU-145): 1500 nM; GI50 (A549): 1600 nM
COc1cc2c3c(c4cc(OC)c(OC)cc4c2cc1OC)CN(Cc1ccc(CO)o1)CC3		Active	
COc1cc2c3c(c4cc(OC)c(OC)cc4c2cc1OC)CN(Cc1ccccc1O)CC3		Active	
COc1cc2c3c(c4cc(OC)c(OC)cc4c2cc1OC)CN1CCC[C@@H]1C3 [TYLOPHORINE]	32 nM		
COc1cc2c3c(c4cc(OC)c(OC)cc4c2cc1OC)CN(Cc1ccc([N+](=O)[O-])cc1)CC3		Active	
COc1ccc(CN2CCc3c(c4cc(OC)c(OC)cc4c4cc(OC)c(OC)cc34)C2)cc1		Active	
COc1cc2c3c(c4cc(OC)c(OC)cc4c2cc1OC)CN(Cc1c(OC)cccc1OC)CC3		inactive	
COc1cc2c3c(c4cc(OC)c(OC)cc4c2cc1OC)CN(CCN)CC3		inactive	
COc1cc2c3c(c4cc(OC)c(OC)cc4c2cc1OC)CNCC3			inhibition of growth at 5 µM (MCF7 [3]): 50%
COc1cc2c3c(c4cc(OC)c(OC)cc4c2cc1OC)CN(C)CC3			inhibition of growth at 5 µM (MCF7 [3]): 50%
COc1cc2c3c(c4cc(OC)c(OC)cc4c2cc1OC)CN(Cc1ccccc1)CC3		inactive	
COc1cc2c3c(c4cc(OC)c(OC)cc4c2cc1OC)CN(Cc1cccc(OC)c1O)CC3	3000 nM	Active	IC50 [1]: 18900 nM; GI50 (DU-145): 2100 nM; GI50 (A549): 2100 nM
COc1cc2c3c(c4cc(OC)c(OC)cc4c2cc1OC)CN1CCC[C@H]1C3 [(S)-TYLOPHORINE]	42 nM		
